In ChEMBL document CHEMBL3600329, “Synthesis, biological profiling and mechanistic studies of 4-aminoquinoline-based heterodimeric compounds with dual trypanocidal-antiplasmodial activity” (Bioorg Med Chem, 2015):

Assays:
Trypanosoma brucei = assay: Trypanocidal activity against bloodstream form of Trypanosoma brucei 221 assessed as inhibition of parasite growth at pH 7.4 after 48 hrs by Spectramax plate reader analysis; format: functional, organism-based; settings: Trypanosoma brucei, 221, 48 h
Outline: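 Bloodstream-form T. brucei strain 221 grown at 37 °C in modified Iscove's medium; log-phase cells diluted to 0.25 × 10^5 mL⁻¹, exposed to a range of compound concentrations in triplicate at 37 °C. Resazurin added after 48 h, read after a further 16 h. IC50 and IC90 = concentrations inhibiting growth 50% and 90%; mean of triplicate experiments ± SEM.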

Plasmodium falciparum = assay: Antiplasmodial activity against chloroquine-resistant Plasmodium falciparum K1 infected in human A+ erythrocytes assessed as inhibition of parasite growth after 48 hrs by LDH assay; format: functional, organism-based; settings: K1, 48 h
Outline: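 Ring-stage cultures in human A+ erythrocytes (RPMI 1640, A+ serum, D-glucose), 2.5% haematocrit, 1% parasitaemia; twofold serial dilutions in duplicate, DMSO ≤0.5% final. 48 h at 37 °C under 93% N2/3% O2/4% CO2. Growth read as lactate dehydrogenase activity (APAD, lactate, diaphorase, NBT; 550 nm); % inhibition vs controls; IC50 by linear regression; mean of triplicate experiments.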

L6 = assay: Cytotoxicity against rat L6 cells assessed as inhibition of cell growth after 6 days by Spectramax fluorescence plate reader analysis; format: cell-based; settings: L6, 144 h
Outline: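 L6 rat skeletal myoblasts seeded at 1×10^4 mL⁻¹ in growth medium containing a range of compound concentrations, incubated 6 days at 37 °C; resazurin added, fluorescence read after a further 8 h. IC50 = concentration inhibiting growth by 50%; mean of triplicate experiments ± SEM.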

[1] = Selectivity index, ratio of IC50 for rat L6 cells to IC50 for bloodstream form of Trypanosoma brucei 221; format: toxicity, cell-based; settings: read-out: Ratio IC50
Outline: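 IC50 ratio, L6 over T. brucei. L6 cells seeded at 1×10^4 mL⁻¹ with compound, 6 days at 37 °C, then resazurin, 8 h more, fluorescence read. Log-phase bloodstream T. brucei 221 in modified Iscove's medium at 0.25 × 105 mL⁻¹, compound range in triplicate, 37 °C; resazurin at 48 h, read after 16 h more.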

[2] = Selectivity index, ratio of IC50 for rat L6 cells to IC50 for chloroquine-resistant Plasmodium falciparum K1; format: toxicity, cell-based; settings: read-out: Ratio IC50
Outline: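 IC50 ratio, L6 over P. falciparum K1. L6 cells seeded at 1×10^4 mL⁻¹ with compound, 6 days at 37 °C, resazurin added, fluorescence after 8 h. Parasites in A+ erythrocytes (2.5% haematocrit, 1% parasitaemia) with twofold dilutions, 48 h at 37 °C in low-oxygen gas; growth read by LDH activity at 550 nm.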

[3] = Inhibition of beta-haematin formation by microplate reader analysis relative to hemin; format: physicochemical
Outline: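 Haemin chloride (8 mM stock in DMSO) mixed with serial compound dilutions (0.5-32 mM) in 25% DMSO; formation initiated with 8 M acetate buffer pH 5.0, 18 h at 37 °C. Pellets washed with DMSO, β-haematin dissolved in 0.1 M NaOH, OD 400 nm read versus drug-free controls; BHIA50 expressed as compound equivalents relative to haemin, by linear regression.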

[4] = Permeability by PAMPA-BBB assay; format: ADME; settings: read-out: Peff
Outline: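 Parallel artificial membrane permeation through porcine brain lipid extract, using PBS:EtOH 70:30; effective permeability Pe reported as mean ± SD of three independent experiments.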

Acetylcholinesterase = Acetylcholinesterase (Homo sapiens, UniProt P22303); assay: Inhibition of human recombinant AChE using acetylthiocholine iodide as substrate preincubated with enzyme for 20 mins prior to substrate addition by Ellman's method
Chain of Acetylcholinesterase (P22303 whole entry): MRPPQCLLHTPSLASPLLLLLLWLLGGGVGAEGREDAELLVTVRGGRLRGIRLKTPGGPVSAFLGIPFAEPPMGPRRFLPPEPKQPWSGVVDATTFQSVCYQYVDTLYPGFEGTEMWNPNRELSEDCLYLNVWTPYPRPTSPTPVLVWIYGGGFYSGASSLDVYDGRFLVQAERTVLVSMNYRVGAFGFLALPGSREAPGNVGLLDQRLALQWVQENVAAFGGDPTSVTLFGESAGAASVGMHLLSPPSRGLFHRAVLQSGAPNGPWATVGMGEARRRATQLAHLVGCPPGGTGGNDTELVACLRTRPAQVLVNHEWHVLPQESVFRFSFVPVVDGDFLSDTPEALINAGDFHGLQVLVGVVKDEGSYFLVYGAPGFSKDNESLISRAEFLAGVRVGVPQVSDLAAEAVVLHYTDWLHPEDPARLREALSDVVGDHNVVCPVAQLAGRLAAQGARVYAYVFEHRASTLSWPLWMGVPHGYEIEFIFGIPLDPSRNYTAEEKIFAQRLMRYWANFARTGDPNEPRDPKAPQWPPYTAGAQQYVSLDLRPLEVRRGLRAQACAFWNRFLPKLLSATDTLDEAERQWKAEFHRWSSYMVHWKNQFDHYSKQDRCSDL
Outline: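 Ellman assay in 0.1 M phosphate buffer pH 8.0 with hAChE 0.02 u/mL and 333 µM DTNB. At least 10 inhibitor concentrations, in duplicate, preincubated 20 min at 37 °C. Then 450 µM acetylthiocholine iodide, 5 min at 37 °C; absorbance at 414 nm against an uninhibited sample. IC50 by non-linear regression; mean ± S.E.M. of at least 4 experiments.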

| Structure (SMILES) | IC50 (Trypanosoma brucei) | IC90 (Trypanosoma brucei) | IC50 (Plasmodium falciparum) | IC50 (L6) | selectivity ratio [1] | selectivity ratio [2] | IC50 [3] | Papp [4] | IC50 (Acetylcholinesterase) |
| --- | --- | --- | --- | --- | --- | --- | --- | --- | --- |
| CC1=CC2Cc3nc4cc(Cl)ccc4c(NCCCCCCCCCNc4c5c(nc6cc(Cl)ccc46)CCCC5)c3C(C1)C2 (configuration not stated) | 240 nM | 520 nM | > 6820 nM | 40000 nM | 167 | < 5.9 |  |  |  |
| COc1cc2c(cc1OC)C(=O)C(CC1CCN(CCNc3c4c(nc5cc(Cl)ccc35)CCCC4)CC1)C2 (configuration not stated) | 300 nM | 680 nM | 4860 nM | < 3000 nM | < 10 | < 0.62 |  |  |  |
| COc1cc2c(cc1OC)C(=O)C(CC1CCN(CCCNc3c4c(nc5ccccc35)CCCC4)CC1)C2 (configuration not stated) | 280 nM | 620 nM |  | < 1000 nM | < 3.6 |  |  |  |  |
| COc1cc2c(cc1OC)CC(CC1CCN(CCNc3c4c(nc5cc(Cl)ccc35)CC3C=C(C)CC4C3)CC1)C2 (configuration not stated) | 490 nM | 1180 nM | > 7010 nM | 6760 nM | 14 | < 1 |  |  |  |
| CN(C)[C@@H]1C(O)=C(C(N)=O)C(=O)[C@@]2(O)C(O)=C3C(=O)c4c(O)cccc4[C@@](C)(O)[C@H]3C[C@@H]12 [TETRACYCLINE] |  |  |  |  |  |  | > 4 equiv |  |  |
| CC1=CC2Cc3nc4ccccc4c(NCCCCCCCCCCCCNc4c5c(nc6cc(Cl)ccc46)CCCC5)c3C(C1)C2 (configuration not stated) | 550 nM | 750 nM | > 6900 nM | 2740 nM | 5 | < 0.4 |  | 11 ×10⁻⁶ cm/s | 3.66 nM |
| CC1=CC2Cc3nc4cc(Cl)ccc4c(NCCCCCCCCNc4c5c(nc6cc(Cl)ccc46)CCCC5)c3C(C1)C2 (configuration not stated) | 170 nM | 460 nM | > 7140 nM | 970 nM | 5.7 | < 0.14 |  |  |  |
| CC1=CC2Cc3nc4cc(Cl)ccc4c(NCCCCCCCCCCCCNc4c5c(nc6cc(Cl)ccc46)CCCC5)c3C(C1)C2 (configuration not stated) | 590 nM | 770 nM | > 6600 nM | 5580 nM | 9.5 | < 0.85 |  | 16.8 ×10⁻⁶ cm/s | 3.46 nM |
| CC1=C[C@H]2Cc3nc4cc(Cl)ccc4c(NCCCCCCCNc4c5c(nc6ccccc46)CCCC5)c3[C@@H](C1)C2 | 210 nM | 420 nM | 350 nM | 730 nM | 3.5 | 2.1 |  |  |  |
| CC1=CC2Cc3nc4ccccc4c(NCCCCCCCCCCCCNc4c5c(nc6ccccc46)CCCC5)c3C(C1)C2 (configuration not stated) | 210 nM | 280 nM | > 7300 nM | < 1000 nM | < 4.8 | < 0.14 |  | 7.3 ×10⁻⁶ cm/s | 10.1 nM |
| CCC1=CC2Cc3nc4cc(Cl)ccc4c(NCCN4CCC(CC5Cc6cc(OC)c(OC)cc6C5)CC4)c3C(C1)C2 (configuration not stated) | 290 nM | 700 nM | > 7140 nM | 3550 nM | 12 | < 0.5 |  |  |  |
| CC1=CC2Cc3nc4ccccc4c(NCCCCCCCCCCNc4c5c(nc6cc(Cl)ccc46)CCCC5)c3C(C1)C2 (configuration not stated) | 340 nM | 430 nM | 4360 nM | 1110 nM | 3.3 | 0.25 |  | 17.2 ×10⁻⁶ cm/s | 1.48 nM |
| CC1=CC2Cc3nc4cc(Cl)ccc4c(NCCCN(C)CCCNc4c5c(nc6cc(Cl)ccc46)CCCC5)c3C(C1)C2 (configuration not stated) | 280 nM | 400 nM | 520 nM | < 1000 nM | < 3.6 | < 1.9 |  |  |  |
| CC1=CC2Cc3nc4cc(Cl)ccc4c(NCCCCCCCNc4c5c(nc6cc(Cl)ccc46)CCCC5)c3C(C1)C2 (configuration not stated) | 270 nM | 430 nM | > 6880 nM | < 3000 nM | < 11 | < 0.44 |  |  |  |
| CC1=CC2Cc3nc4cc(Cl)ccc4c(NCCCCCCCNc4c5c(nc6ccccc46)CCCC5)c3C(C1)C2 (configuration not stated) | 240 nM | 430 nM | 470 nM | < 1000 nM | < 4.2 | < 2.1 |  |  |  |
| CC1=CC2Cc3nc4ccccc4c(NCCCCCCCCCCNc4c5c(nc6ccccc46)CCCC5)c3C(C1)C2 (configuration not stated) | 240 nM | 310 nM | 3500 nM | < 1000 nM | < 4.2 | < 0.29 |  | 6.3 ×10⁻⁶ cm/s | 6.46 nM |
| CC1=CC2Cc3nc4cc(Cl)ccc4c(NCCCCCCNc4c5c(nc6ccccc46)CCCC5)c3C(C1)C2 (configuration not stated) | 470 nM | 660 nM | 2990 nM | 1170 nM | 2.5 | 0.39 |  |  |  |
| CC1=CC2Cc3nc4cc(Cl)ccc4c(NCCCN(C)CCCNc4c5c(nc6ccccc46)CCCC5)c3C(C1)C2 (configuration not stated) | 320 nM | 450 nM | 430 nM | < 1000 nM | < 3.1 | < 2.3 |  |  |  |
| CCC1=C[C@@H]2Cc3nc4cc(Cl)ccc4c(NCCCN4CCC(CC5Cc6cc(OC)c(OC)cc6C5)CC4)c3[C@H](C1)C2 | 260 nM | 1330 nM | 810 nM | 2150 nM | 8.3 | 2.7 |  |  |  |
| CCC1=C[C@@H]2Cc3nc4cc(Cl)ccc4c(NCCN4CCC(CC5Cc6cc(OC)c(OC)cc6C5)CC4)c3[C@H](C1)C2 | 290 nM | 720 nM | > 7050 nM | 6290 nM | 22 | < 0.89 |  |  |  |
| CCN(CC)CCCC(C)Nc1ccnc2cc(Cl)ccc12 (configuration not stated) [CHLOROQUINE] |  |  |  |  |  |  | 0.14 equiv |  |  |
| CC1=CC2Cc3nc4cc(Cl)ccc4c(NCCCCCCCCCCCCNc4c5c(nc6ccccc46)CCCC5)c3C(C1)C2 (configuration not stated) | 350 nM | 520 nM | > 6900 nM | 1040 nM | 3 | < 0.15 |  | 10.8 ×10⁻⁶ cm/s | 1.92 nM |
| CC1=CC2Cc3nc4cc(Cl)ccc4c(NCCCCCCCCCCNc4c5c(nc6ccccc46)CCCC5)c3C(C1)C2 (configuration not stated) | 140 nM | 480 nM |  | 1670 nM | 12 |  |  |  |  |
| COc1cc2c(cc1OC)CC(CC1CCN(CCNc3c4c(nc5ccccc35)CCCC4)CC1)C2 | 380 nM | 790 nM | 2600 nM | < 3000 nM | < 7.9 | < 1.2 |  |  |  |
| CC1=CC2Cc3nc4cc(Cl)ccc4c(NCCCCCCCCCCNc4c5c(nc6cc(Cl)ccc46)CCCC5)c3C(C1)C2 (configuration not stated) | 170 nM | 490 nM | 2100 nM | 2630 nM | 15 | 1.3 |  |  |  |
| COc1cc2c(cc1OC)C(=O)C(CC1CCN(CCNc3c4c(nc5ccccc35)CCCC4)CC1)C2 (configuration not stated) | 410 nM | 880 nM | > 8150 nM | < 3000 nM | < 7.3 | < 0.37 |  |  |  |
| CC1=C[C@@H]2Cc3nc4cc(Cl)ccc4c(NCCCCCCCNc4c5c(nc6ccccc46)CCCC5)c3[C@H](C1)C2 | 290 nM | 490 nM | 460 nM | < 1000 nM | < 3.4 | < 2.2 |  |  |  |
| CC1=CC2Cc3nc4cc(Cl)ccc4c(NCCCCCCNc4c5c(nc6cc(Cl)ccc46)CCCC5)c3C(C1)C2 (configuration not stated) | 560 nM | 790 nM | 4400 nM | 1100 nM | 2 | 0.25 |  |  |  |
| COc1cc2c(cc1OC)CC(CC1CCN(CCNc3c4c(nc5cc(Cl)ccc35)CCCC4)CC1)C2 | 970 nM | 2390 nM | > 7720 nM | 2420 nM | 2.5 | < 0.31 |  |  |  |
